Measured values reported in paper PMC12032937 (iScience, 2025).

Assays:
mPRδ [1] = settings: MDA231 cells transiently transfected to express mPRδ; cited from earlier work
mPRδ [2] = biological target: T1, mPRδ (Mus musculus, UniProt Q6TCG5); experiment: PKC activation; type: cell-based; settings: mPRδ-GFP cells, 300nM, 20 min, increase above control (100%)
T1 sequence (Q6TCG5 1-343): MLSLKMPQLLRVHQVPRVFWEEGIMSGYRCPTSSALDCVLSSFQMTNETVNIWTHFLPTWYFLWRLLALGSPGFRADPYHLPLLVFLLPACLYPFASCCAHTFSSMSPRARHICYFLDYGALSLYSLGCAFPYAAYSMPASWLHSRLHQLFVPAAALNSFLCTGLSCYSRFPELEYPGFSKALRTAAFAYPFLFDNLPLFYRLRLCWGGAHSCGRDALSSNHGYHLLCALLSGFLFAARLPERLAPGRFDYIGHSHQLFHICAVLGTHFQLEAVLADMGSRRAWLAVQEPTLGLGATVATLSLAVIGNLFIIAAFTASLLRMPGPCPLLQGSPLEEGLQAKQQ

mPRε [3] = biological target: T2, mPRε (Mus musculus, UniProt Q6TCG2); experiment: Gs luminescent reporter assay; type: cell-based
T2 sequence (Q6TCG2 1-375): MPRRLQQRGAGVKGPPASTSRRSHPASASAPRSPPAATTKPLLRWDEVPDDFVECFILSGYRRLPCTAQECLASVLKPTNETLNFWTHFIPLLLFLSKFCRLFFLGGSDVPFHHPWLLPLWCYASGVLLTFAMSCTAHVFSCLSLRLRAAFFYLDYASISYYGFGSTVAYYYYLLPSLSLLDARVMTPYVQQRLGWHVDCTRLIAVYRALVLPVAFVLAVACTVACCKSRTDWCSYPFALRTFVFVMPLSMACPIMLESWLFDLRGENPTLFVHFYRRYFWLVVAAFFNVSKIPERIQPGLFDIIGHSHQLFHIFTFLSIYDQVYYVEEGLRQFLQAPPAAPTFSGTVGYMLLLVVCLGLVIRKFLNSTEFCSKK
Procedure, shortened: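 Clonal MDA-MB-231 cells stably expressing mouse mPRε with a C-terminal GFP tag, transfected (Lipofectamine 3000) with CRE-luciferase reporter, grown 72 h, then treated 6 h with a test compound concentration series; forskolin positive control. Lysed, luciferase luminescence read; runs kept only if positive control ≥2× untreated. Min/max scaled 0–100, curves fitted for EC50; n = 4.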

mPRδ [4] = biological target: T1, mPRδ; experiment: Gq luminescent reporter assay; type: cell-based
mPRε [5] = biological target: T2, mPRε; experiment: PKA activation; type: cell-based; settings: mPRε-GFP cells, 20 min; for PKA activation, pPKA/PKA normalized to control (100%): mean ± SEM, n=4; for increase in PKA activation compared to control treatment: increase above control (100%)
Procedure, shortened: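 MDA-MB-231 cells lentivirally expressing mouse mPRε-C-terminal GFP, FACS-selected clonal line, kept in DMEM/10% charcoal-stripped FBS, passage ≤20. Treated 20 min with test compound at 3–300nM, lysed in RIPA with phosphatase inhibitors, immunoblotted for phospho and total kinase. Ratio normalized to control within the line, then to host MDA231 cells; n = 4 separate passages; two-way ANOVA, Sidak post hoc.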

mPRδ [6] = biological target: T1, mPRδ; experiment: PKA activation; type: cell-based; settings: mPRδ-GFP cells, 20 min, mean ± SEM, n=4

Compound	phosphorylation of ERK (mPRδ [1])	increase in PKC activation/phosphorylation compared to control treatment (mPRδ [2]) [%]	EC50 (mPRε [3]) [nM]	EC50 (mPRδ [4]) [nM]	PKA activation, pPKA/PKA normalized to control (100%) (mPRε [5]; 3nM) [%]	PKA activation, pPKA/PKA normalized to control (100%) (mPRε [5]; 10nM) [%]	increase in PKA activation compared to control treatment (mPRε [5]; 30nM) [%]	PKA activation, pPKA/PKA normalized to control (100%) (mPRε [5]; 30nM) [%]	increase in PKA activation compared to control treatment (mPRε [5]; 100nM) [%]	PKA activation, pPKA/PKA normalized to control (100%) (mPRε [5]; 100nM) [%]	increase in PKA activation compared to control treatment (mPRε [5]; 300nM) [%]	PKA activation, pPKA/PKA normalized to control (100%) (mPRε [5]; 300nM) [%]	PKA activation, pPKA/PKA normalized to control (100%) (mPRδ [6]; 3nM) [%]	PKA activation, pPKA/PKA normalized to control (100%) (mPRδ [6]; 10nM) [%]	PKA activation, pPKA/PKA normalized to control (100%) (mPRδ [6]; 30nM) [%]	PKA activation, pPKA/PKA normalized to control (100%) (mPRδ [6]; 100nM) [%]	PKA activation, pPKA/PKA normalized to control (100%) (mPRδ [6]; 300nM) [%]
CC(=O)[C@H]1CC[C@H]2[C@@H]3CC[C@H]4C[C@H](O)CC[C@]4(C)[C@H]3CC[C@]12C [ALLO, allopregnanolone]	significant increase	43.58 ± 5.34	2.5	11.3	105.57 ± 15.02	130.55 ± 16.45	53.44	153.4 ± 19.57	60.49	160.49 ± 20.14	64.44	164.44 ± 15.71	86.327 ± 5.39	91.441 ± 4.66	83.155 ± 4.54	98.624 ± 11.00	103.26 ± 14.05
CC(=O)[C@H]1CC[C@H]2[C@@H]3CCC4=CC(=O)CC[C@]4(C)[C@H]3CC[C@]12C [progesterone]	significant increase																
